Data published in ChEMBL document CHEMBL1687802, “An RpoB mutation confers dual heteroresistance to daptomycin and vancomycin in Staphylococcus aureus” (2010).
Converted amounts (≈) assume the structure as drawn.

Columns and labels:
Staphylococcus aureus [1] = assay: Antimicrobial activity against methicillin-resistant Staphylococcus aureus 10*3d1 harboring hypothetical protein SA1826 14E mutant gene after 24 hrs by Etest method; assay type: functional; conditions: 10*3d1, 24 h
Method in brief: (§1)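 Etest MICs (daptomycin, vancomycin, oxacillin, rifampin) on Mueller-Hinton agar, with the daptomycin medium supplemented with 50 mg/liter Ca2+. Plates were swabbed from a 0.5 McFarland suspension, strips were applied 10 min later, and plates were read after 24 h at 37°C. Strains were pKOR1 allelic-replacement mutants or revertants of N315ΔIP (mecI-inactivated, beta-lactamase plasmid cured) or 10*3d1, grown in BHI broth at 37°C.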

Staphylococcus aureus [2] = assay: Antimicrobial activity against methicillin-resistant Staphylococcus aureus N315deltaIP harboring hypothetical protein SA1826 14A mutant after 24 hrs by Etest method; assay type: functional; method in brief: as §1
Staphylococcus aureus [3] = assay: Antimicrobial activity against methicillin-resistant Staphylococcus aureus 10*3d1 harboring hypothetical protein SA1826 14A mutant and rpoB 621A mutant after 24 hrs by Etest method; assay type: functional; conditions: 10*3d1, 24 h; method in brief: as §1
Staphylococcus aureus [4] = assay: Antimicrobial activity against vancomycin-intermediate Staphylococcus aureus MU50-PR selected at 4 mg/L of vancomycin by Etest method; assay type: functional
Staphylococcus aureus [5] = assay: Antimicrobial activity against methicillin-resistant Staphylococcus aureus 10*3d1 harboring rpoB 621E mutation after 24 hrs by Etest method; conditions: 10*3d1, 24 h
Staphylococcus aureus [6] = assay: Antimicrobial activity against vancomycin-intermediate Staphylococcus aureus MU50 by Etest method; assay type: functional
Staphylococcus aureus [7] = assay: Antimicrobial activity against vancomycin-susceptible Staphylococcus aureus MI-P84 by Etest method
Staphylococcus aureus [8] = assay: Antimicrobial activity against methicillin-resistant Staphylococcus aureus N315deltaIP harboring rpoB A621E mutant gene after 24 hrs by Etest method; assay type: functional; method in brief: as §1
Staphylococcus aureus [9] = assay: Antimicrobial activity against vancomycin-intermediate Staphylococcus aureus MI by Etest method; assay type: functional
Staphylococcus aureus [10] = assay: Antimicrobial activity against vancomycin-susceptible Staphylococcus aureus MU50-P35 by Etest method
Staphylococcus aureus [11] = assay: Antimicrobial activity against methicillin-resistant Staphylococcus aureus 10*3d1 harboring hypothetical protein SA1826 14A mutant gene after 24 hrs by Etest method; assay type: functional; conditions: 10*3d1, 24 h; method in brief: as §1
Staphylococcus aureus [12] = assay: Antimicrobial activity against methicillin-resistant Staphylococcus aureus N315deltaIP harboring hypothetical protein SA1826 14E mutant gene after 24 hrs by Etest method; assay type: functional; method in brief: as §1
Staphylococcus aureus [13] = assay: Antimicrobial activity against methicillin-resistant Staphylococcus aureus N315deltaIP after 24 hrs by Etest method; assay type: functional; method in brief: as §1
Staphylococcus aureus [14] = assay: Antimicrobial activity against methicillin-resistant Staphylococcus aureus 10*3d1 harboring hypothetical protein SA1826 14A(-) and rpoB 621E mutant gene after 24 hrs by Etest method; assay type: functional; conditions: 10*3d1, 24 h; method in brief: as §1
Staphylococcus aureus [15] = assay: Antimicrobial activity against vancomycin-intermediate Staphylococcus aureus MI-PR selected at 4 mg/L of vancomycin by Etest method; assay type: functional
Staphylococcus aureus [16] = assay: Antimicrobial activity against methicillin-resistant Staphylococcus aureus N315deltaIP harboring rpoB 621A mutant after 24 hrs by Etest method
Staphylococcus aureus [17] = assay: Antimicrobial activity against vancomycin-intermediate Staphylococcus aureus MI-P84 selected at 4 mg/L of compound by Etest method
Staphylococcus aureus [18] = assay: Antimicrobial activity against vancomycin-intermediate Staphylococcus aureus MI-PR selected at 4 mg/L of compound by Etest method
Staphylococcus aureus [19] = assay: Antimicrobial activity against vancomycin-intermediate Staphylococcus aureus MU50-PR selected at 4 mg/L of compound by Etest method
Staphylococcus aureus [20] = assay: Antimicrobial activity against vancomycin-intermediate Staphylococcus aureus MU50-P35 selected at 4 mg/L of compound by Etest method

Row | Structure (SMILES) | MIC (Staphylococcus aureus [1]) | MIC (Staphylococcus aureus [2]) | MIC (Staphylococcus aureus [3]) | MIC (Staphylococcus aureus [4]) | MIC (Staphylococcus aureus [5]) | MIC (Staphylococcus aureus [6]) | MIC (Staphylococcus aureus [7]) | MIC (Staphylococcus aureus [8]) | MIC (Staphylococcus aureus [9]) | MIC (Staphylococcus aureus [10]) | MIC (Staphylococcus aureus [11]) | MIC (Staphylococcus aureus [12]) | MIC (Staphylococcus aureus [13]) | MIC (Staphylococcus aureus [14]) | MIC (Staphylococcus aureus [15]) | MIC (Staphylococcus aureus [16]) | MIC (Staphylococcus aureus [17]) | MIC (Staphylococcus aureus [18]) | MIC (Staphylococcus aureus [19]) | MIC (Staphylococcus aureus [20])
1 | CCCCCCCCCC(=O)N[C@@H](Cc1c[nH]c2ccccc12)C(=O)N[C@H](CC(N)=O)C(=O)N[C@@H](CC(=O)O)C(=O)N[C@@H]1C(=O)NCC(=O)N[C@@H](CCCN)C(=O)N[C@@H](CC(=O)O)C(=O)N[C@H](C)C(=O)N[C@@H](CC(=O)O)C(=O)NCC(=O)N[C@H](CO)C(=O)N[C@@H]([C@H](C)CC(=O)O)C(=O)N[C@@H](CC(=O)c2ccccc2N)C(=O)O[C@@H]1C | 1.5 µg/mL (≈ 0.926 µM) | 0.25 µg/mL (≈ 0.154 µM) | 0.25 µg/mL (≈ 0.154 µM) | 2 µg/mL (≈ 1.23 µM) | 2 µg/mL (≈ 1.23 µM) | 2 µg/mL (≈ 1.23 µM) | 0.5 µg/mL (≈ 0.309 µM) | 1.5 µg/mL (≈ 0.926 µM) | 2 µg/mL (≈ 1.23 µM) | 0.5 µg/mL (≈ 0.309 µM) | 1.5 µg/mL (≈ 0.926 µM) | 0.25 µg/mL (≈ 0.154 µM) | 0.38 µg/mL (≈ 0.234 µM) | 1.5 µg/mL (≈ 0.926 µM) | 2 µg/mL (≈ 1.23 µM) | 0.25 µg/mL (≈ 0.154 µM) | – | – | – | –
2 | Cc1onc(-c2ccccc2)c1C(=O)N[C@@H]1C(=O)N2[C@@H]1SC(C)(C)[C@@H]2C(=O)O [OXACILLIN] | > 256 µg/mL | > 256 µg/mL | > 256 µg/mL | – | > 256 µg/mL | – | – | > 256 µg/mL | – | – | > 256 µg/mL | > 256 µg/mL | 48 µg/mL (≈ 120 µM) | > 256 µg/mL | – | > 256 µg/mL | – | – | – | –
3 | CN[C@H](CC(C)C)C(=O)N[C@H]1C(=O)N[C@@H](CC(N)=O)C(=O)N[C@H]2C(=O)N[C@H]3C(=O)N[C@H](C(=O)N[C@H](C(=O)O)c4cc(O)cc(O)c4-c4cc3ccc4O)[C@H](O)c3ccc(c(Cl)c3)Oc3cc2cc(c3O[C@@H]2O[C@H](CO)[C@@H](O)[C@H](O)[C@H]2O[C@H]2C[C@](C)(N)[C@H](O)[C@H](C)O2)Oc2ccc(cc2Cl)[C@H]1O [VANCOMYCIN] | 3 µg/mL (≈ 2.07 µM) | 0.5 µg/mL (≈ 0.345 µM) | 0.75 µg/mL (≈ 0.518 µM) | – | 3 µg/mL (≈ 2.07 µM) | 6 µg/mL (≈ 4.14 µM) | – | 3 µg/mL (≈ 2.07 µM) | 7 µg/mL (≈ 4.83 µM) | – | 3 µg/mL (≈ 2.07 µM) | 0.5 µg/mL (≈ 0.345 µM) | 0.5 µg/mL (≈ 0.345 µM) | 3 µg/mL (≈ 2.07 µM) | – | 0.25 µg/mL (≈ 0.173 µM) | 1 µg/mL (≈ 0.69 µM) | 6 µg/mL (≈ 4.14 µM) | 6 µg/mL (≈ 4.14 µM) | 2 µg/mL (≈ 1.38 µM)
4 | CO[C@H]1/C=C/O[C@@]2(C)Oc3c(C)c(O)c4c(O)c(c(/C=N/N5CCN(C)CC5)c(O)c4c3C2=O)NC(=O)/C(C)=C\C=C\[C@H](C)[C@H](O)[C@@H](C)[C@@H](O)[C@@H](C)[C@H](OC(C)=O)[C@@H]1C [RIFAMPIN] | 0.006 µg/mL (≈ 0.00729 µM) | 0.006 µg/mL (≈ 0.00729 µM) | 0.006 µg/mL (≈ 0.00729 µM) | – | 0.006 µg/mL (≈ 0.00729 µM) | – | – | 0.006 µg/mL (≈ 0.00729 µM) | – | – | 0.006 µg/mL (≈ 0.00729 µM) | 0.006 µg/mL (≈ 0.00729 µM) | 0.006 µg/mL (≈ 0.00729 µM) | 0.006 µg/mL (≈ 0.00729 µM) | – | 0.006 µg/mL (≈ 0.00729 µM) | – | – | – | –
